Experiment [1] relates to P388. In words: Antitumor activity was determined against the ip implanted P388 leukemia in mice by change in […] at 133 mg/kg (treatment of 1qd schedule) dosage. Format: functional, Mus musculus. The settings on record: dose 300 mg/kg; route intraperitoneal; in the assay text read “300 mg/kg” for “133 mg/kg”. The gist of the method:
(§1)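 P388 leukemia, 1×10^6 cells implanted ip on day 0 into DBA/2J mice, groups of 6 (wt 23-33 g). Dosing ip started 24 h post-inoculation, vehicle 0.9% NaCl containing 0.5% Tween-80. Animals were observed daily until death or 45 days. Outputs were weight change, median survival T/C from survivors per NCI protocols, and %ILS = (T/C − 1) × 100.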

The subject of experiment [2] is L1210. In words: Antitumor activity was determined against the ip implanted L1210 leukemia in mice by change in […] at 80 mg/kg (treatment of 1-5qd schedule) dosage. Format: functional, Mus musculus. The settings on record: route intraperitoneal. Put shortly:
(§2)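 DBA/2J mice, 6 per group (wt 23-28 g), inoculated ip with 1×10^6 L1210 cells on day 0. Treatment was given ip in 0.9% NaCl with 0.5% Tween-80, starting 24 h later. Weight change was taken on day 8. Mice were observed daily until death or 45 days. Median survival T/C and %ILS = (T/C − 1) × 100 came from survivors per NCI protocols, and 45-day survivors were counted.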

The test system of experiment [3] is P388. In words: Antitumor activity was determined against the ip implanted P388 leukemia in mice by 45-day survivors in mice at 60 mg/kg (treatment of 1-5qd schedule) dosage. The settings on record: route intraperitoneal. Format: functional, Mus musculus. Put shortly:
(§3)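 DBA/2J mice, 23-33 g, in groups of 6, were inoculated ip with 1×10^6 P388 cells on day 0. Dosing was ip from 24 h on the stated schedules, in 0.9% NaCl with 0.5% Tween-80 (sonicated solution or suspension). Survival was followed daily until death or 45 days. Median T/C was calculated from survivors per NCI protocols, with ILS = (T/C − 1) × 100.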

Experiment [4] relates to P388. In words: Antitumor activity was determined against the ip implanted P388 leukemia in mice by percent increase in life span at 300 mg/kg (treatment of 1qd schedule) dosage. The settings on record: route intraperitoneal.
The test system of experiment [5] is L1210. In words: Antitumor activity was determined against the ip implanted L1210 leukemia in mice by percent median survival rate (treated/control) at 400 mg/kg (treatment of 1qd schedule) dosage; 27.5/7.0. Format: functional, Mus musculus. Particulars: route intraperitoneal. The gist of the method:
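DBA/2J mice, 23-28 g, in groups of 6, were inoculated ip with 1×10^6 L1210 cells on day 0. Dosing was ip starting 24 h later on the stated daily schedules. Conjugates were given as sonicated solutions and reference prodrugs as suspensions in 0.9% NaCl with 0.5% Tween-80. Mice were observed daily until death or 45 days. Median survival T/C was calculated from survivors per NCI protocols.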

The subject of experiment [6] is P388. In words: Antitumor activity was determined against the ip implanted P388 leukemia in mice by range in survival days at 200 mg/kg (treatment of 1-5qd schedule) dosage; Range is 22-24. Format: functional, Mus musculus. Particulars: route intraperitoneal.
Experiment [7] concerns L1210. In words: Antitumor activity was determined against the ip implanted L1210 leukemia in mice by percent increase in life span at 200 mg/kg (treatment of 1-5qd schedule) dosage. The settings on record: route intraperitoneal. Format: functional, Mus musculus. Put shortly: (§4)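 DBA/2J mice in groups of 6 (wt 23-28 g) were inoculated ip with 1×10^6 L1210 cells on day 0. Dosing was ip from 24 h, in 0.9% NaCl with 0.5% Tween-80 (conjugates sonicated), across a range of doses. Mice were observed daily until death or 45 days. Median T/C was computed from survivors per NCI protocols, and ILS = (T/C − 1)×100.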

The test system of experiment [8] is Small cell lung cancer cell line. In words: Compound was tested for the inhibition of small cell lung cancer. Format: functional, cell-based. The settings on record: Homo sapiens. The gist of the method:
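Human leukemia and solid tumor cells in culture were exposed to compound for 48 h. Viability was scored by trypan blue dye exclusion. IC50 (50% inhibition) was estimated from response curves of three separate experiments.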

In experiment [9] the test system is L1210. In words: Antitumor activity against ip implanted L1210 leukemia in mice expressed as active dose range (1-5qd treatment schedule) required to produce increase in life span by >25% was determined; Range is 5-350. Format: functional, Mus musculus. Put shortly: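 DBA/2J mice, groups of 6 (23-28 g), were inoculated ip with 1 × 10^6 L1210 cells on day 0. Dosing was ip from 24 h, in 0.9% NaCl with 0.5% Tween-80 (sonicated solution or suspension). Mice were observed daily until death or day 45. Median survival T/C followed NCI protocols, and ILS = (T/C − 1) × 100. Active range means doses giving ILS ≥25%; optimal dose means greatest ILS.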

In experiment [10] the test system is L1210. In words: Antitumor activity was determined against the ip implanted L1210 leukemia in mice by median survival time at 100 mg/kg (treatment of 1-5qd schedule) dosage; 23.0/7.0. Particulars: route intraperitoneal.
In experiment [11] the test system is P388. In words: Antitumor activity was determined against the ip implanted P388 leukemia in mice by change in […] at 67 mg/kg (treatment of 1,5,9qd schedule) dosage. Format: functional, Mus musculus. The settings on record: route intraperitoneal. The gist of the method:
as §1

Experiment [12] deals with L1210. In words: Antitumor activity was determined against the ip implanted L1210 leukemia in mice by percent increase in life span at 100 mg/kg (treatment of 1-5qd schedule) dosage. Format: functional, Mus musculus. Particulars: route intraperitoneal. Put shortly: as §4
The test system of experiment [13] is P388. In words: Antitumor activity was determined against the ip implanted P388 leukemia in mice by percent increase in life span at 67 mg/kg (treatment of 1,5,9qd schedule) dosage. Format: functional, Mus musculus. Particulars: route intraperitoneal.
Experiment [14] deals with P388. In words: Antitumor activity was determined against the ip implanted P388 leukemia in mice by range in survival days at 67 mg/kg (treatment of 1,5,9qd schedule) dosage; Range is 21-31. Particulars: route intraperitoneal. Format: functional, Mus musculus.
The subject of experiment [15] is P388. In words: Antitumor activity was determined against the ip implanted P388 leukemia in mice by percent median survival rate (treated/control) at 60 mg/kg (1-5qd treatment schedule) dosage; 23.0/11.0. Format: functional, Mus musculus. The settings on record: route intraperitoneal.
In experiment [16] the test system is L1210. In words: Antitumor activity against the ic implanted L1210 lymphoid leukemia in mice expressed as optimal dose (1 qd treatment schedule) required to produce greatest increase in life span was determined. Format: functional, Mus musculus. The gist of the method: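 DBA/2J mice, groups of 6 (26-32 g), got 1 × 10^5 L1210 cells ic on day 0. Dosing was ip starting 24 h later, as a sonicated solution or suspension in 0.9% NaCl with 0.5% Tween-80, over a wide dose range. Mice were followed daily until death. Median survival T/C was taken from survivors per NCI protocols, and ILS = (T/C − 1) × 100. Active range means doses giving ILS ≥25%; optimal dose means greatest ILS.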

Experiment [17] deals with L1210. In words: Antitumor activity was determined against the ip implanted L1210 leukemia in mice by 45-day survivors in mice at 40 mg/kg (treatment of 1-5qd schedule) dosage. Format: functional, Mus musculus. Particulars: route intraperitoneal. Put shortly:
as §4

Experiment [18] has as its system L1210. In words: Antitumor activity was determined against the ip implanted L1210 leukemia in mice by change in […] at 40 mg/kg (treatment of 1-5qd schedule) dosage. Format: functional, Mus musculus. Particulars: route intraperitoneal. The gist of the method: as §2
The subject of experiment [19] is L1210. In words: Antitumor activity was determined against the ic implanted L1210 lymphoid leukemia in mice by range in survival days at 300 mg/kg (1 qd treatment schedule) dosage; Range is 19-23. Format: functional, Mus musculus.
In experiment [20] the test system is P388. In words: Antitumor activity was determined against the ip implanted P388 leukemia in mice by 45-day survivors in mice at 500 mg/kg (1 qd treatment schedule) dosage. Format: functional, Mus musculus. Particulars: route intraperitoneal. The gist of the method:
as §3

Each structure is given as a SMILES string.

By T/C is commonly meant the result in the treated group divided by that in the control group, in per cent. By IC50 is commonly meant the concentration needed to halve the response being measured. Read a high IC50 as lower potency.

As for `CCCCCCCCCCCCCCCCOCC(COP(=O)(O)OP(=O)(O)OC[C@H]1O[C@@H](n2ccc(N)nc2=O)[C@@H](O)[C@@H]1O)OC(=O)CCCCCCCCCCCCCCC` (mixture of isomers), the Weight change in the experiment with P388 [1] was -1.51 g mouse-1; with L1210 [2], 0.33 g mouse-1. In the experiment with P388 [3], this molecule yielded a Survivors of 6. In the experiment with P388 [4], this molecule showed an ILS above 309. Moreover, in the experiment with L1210 [5], the T/C was 27.5%.
In the case of `Nc1ccn([C@@H]2O[C@H](CO)[C@@H](O)[C@@H]2O)c(=O)n1` [CYTARABINE], the Range in the experiment on P388 [6] amounted to 22. This molecule came in with an ILS in the experiment with L1210 [7] of 143. Moreover, in [8], the 50% inhibitory concentration (IC50) is above 100 µM. Also, the Active dose range in the experiment with L1210 [9] is 5 mg/kg/day.
In the experiment with L1210 [10], `CCCCCCCCCCCCCCCCCCOCC(COP(=O)(O)OP(=O)(O)OC[C@H]1O[C@@H](n2ccc(N)nc2=O)[C@@H](O)[C@@H]1O)OC(=O)CCCCCCCCCCCCCCC` (mixture of isomers) registered a median survival time of 23 days. The Weight change with P388 [11] was 0.63 g mouse-1. Further, the results for the ILS with L1210 [12] and with P388 [13] were 229 and 132, respectively. The molecule further gave a Range in the experiment on P388 [14] of 21. This molecule also yielded a T/C in the experiment on P388 [15] of 23%.
For the molecule `CCCCCCCCCCCCCCCC(=O)OC[C@H](COP(=O)(O)OP(=O)(O)OC[C@H]1O[C@@H](n2ccc(N)nc2=O)[C@@H](O)[C@@H]1O)OC(=O)CCCCCCCCCCCCCCC`, in the experiment with L1210 [16], the Optimal dose was found to be 300 mg. The Survivors in the experiment with L1210 [17] is recorded as 1; in the experiment on P388 [20], 4. This molecule also showed a Weight change in the experiment with L1210 [18] of -1.9 g mouse-1. Moreover, the Range with L1210 [19] was found to be 19.

Source of the values: ChEMBL document CHEMBL1123247, “Nucleoside conjugates. 7. Synthesis and antitumor activity of 1-beta-D-arabinofuranosylcytosine conjugates of ether lipids” (J Med Chem, 1986).
